According to ChEMBL document CHEMBL2413032, “Synthesis and evaluation of 1-[2-(4-[(11)C]methoxyphenyl)phenyl]piperazine for imaging of the serotonin 5-HT7 receptor in the rat brain” (Bioorg Med Chem, 2013):
The source made the active and inactive calls. No cut-off for these calls is given here.

Tests used:
Rattus norvegicus = test: Biodistribution in Sprague-Dawley rat frontal cortex assessed as increase in uptake at 0.07 to 0.11 nmol, iv pre-treated with 3 mg/kg of SB269970 measured up to 90 mins by HPLC analysis relative to control; format: ADME, organism-based; design: dose 3 mg/kg, route intravenous; details: in vivo
Outline: (§1)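 PET blocking study in male Sprague–Dawley rats under isoflurane. SB269970 3 mg/kg, in saline with 10% ethanol and 5% polysorbate 80, was given 1 min before intravenous tracer. A 90-min 3D list-mode scan (350–750 keV) followed. Regional decay-corrected SUV time-activity curves were compared with baseline animals; n = 3 per group.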

[1] = n-Octanol-sodium phosphate buffer partition coefficient, log D of the compound at pH 7.4 by shake flask method; format: physicochemical
Outline: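 Shake flask: [11C]tracer (about 150,000 cpm) was mixed with n-octanol (3.0 g) and 0.1 M sodium phosphate-buffered saline, pH 7.40 (3.0 g). The mix was vortexed 3 min at room temperature and centrifuged 3500 rpm for 5 min; n = 3.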

Cerebellum = test: Biodistribution in Sprague-Dawley rat cerebellum assessed as increase in uptake at 0.07 to 0.11 nmol, iv pre-treated with 3 mg/kg of SB269970 measured up to 90 mins by HPLC analysis relative to control; format: ADME, organism-based; design: dose 3 mg/kg, route intravenous; details: in vivo; outline: as §1
Thalamus = test: Biodistribution in Sprague-Dawley rat thalamus assessed as increase in uptake at 0.07 to 0.11 nmol, iv pre-treated with 3 mg/kg of SB269970 measured up to 90 mins by HPLC analysis relative to control; format: ADME, organism-based; design: dose 3 mg/kg, route intravenous; details: in vivo; outline: as §1
Hippocampus = test: Biodistribution in Sprague-Dawley rat hippocampus assessed as increase in uptake at 0.07 to 0.11 nmol, iv pre-treated with 3 mg/kg of SB269970 measured up to 90 mins by HPLC analysis relative to control; format: ADME, organism-based; design: dose 3 mg/kg, route intravenous; details: in vivo; outline: as §1
[2] = Drug metabolism in Sprague-Dawley rat brain assessed as intact form at 0.07 to 0.11 nmol, iv after 60 mins by HPLC analysis; format: ADME, organism-based; details: read-out: Stability
Outline: (§2)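 At 15 and 60 min after intravenous tracer, rat plasma and brain were taken. Brain was homogenized in ice-cold MeCN/H2O (1:1) and centrifuged 15,000 rpm, 2 min, 4 °C. Supernatants were run on radio-HPLC (C18, 4.6 × 250 mm; MeCN/H2O/TFA 4/6/0.05; 1.0 mL/min). Intact fraction = decay-corrected tracer peak area / total peak area × 100.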

[3] = Drug metabolism in Sprague-Dawley rat brain assessed as intact form at 0.07 to 0.11 nmol, iv after 15 mins by HPLC analysis; format: ADME, organism-based; details: read-out: Stability; outline: as §2
[4] = Drug metabolism in Sprague-Dawley rat plasma assessed as intact form at 0.07 to 0.11 nmol, iv after 60 mins by HPLC analysis; format: ADME, organism-based; details: read-out: Stability; outline: as §2
Brain [5] = test: Biodistribution in Sprague-Dawley rat brain at 0.07 to 0.11 nmol, iv after 90 mins by HPLC analysis; format: ADME, organism-based; details: in vivo, 1.5 h
Outline: (§3)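 Small-animal PET in male Sprague–Dawley rats (220–240 g, 7 weeks) under isoflurane (5% induction, 1–2% maintenance). A 90-min 3D list-mode emission scan (350–750 keV) started immediately after intravenous tracer injection, framed 4 × 1, 8 × 2, 14 × 5 min. Regional uptake was decay-corrected to injection time and expressed as SUV normalized to injected radioactivity and body weight; n = 3.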

[6] = Drug metabolism in Sprague-Dawley rat plasma assessed as intact form at 0.07 to 0.11 nmol, iv after 15 mins by HPLC analysis; format: ADME, organism-based; details: read-out: Stability; outline: as §2
Brain [7] = test: Biodistribution in Sprague-Dawley rat brain at 0.07 to 0.11 nmol, iv after 3 to 5 mins by HPLC analysis; format: ADME, organism-based; details: in vivo; outline: as §3
[8] = target: T1, 5-hydroxytryptamine receptor 1A (Rattus norvegicus) (UniProt P19327); test: Binding affinity to 5-HT1A in Sprague-Dawley rat frontal cortex after 30 mins by autoradiography; format: tissue-based
T1 sequence (whole entry): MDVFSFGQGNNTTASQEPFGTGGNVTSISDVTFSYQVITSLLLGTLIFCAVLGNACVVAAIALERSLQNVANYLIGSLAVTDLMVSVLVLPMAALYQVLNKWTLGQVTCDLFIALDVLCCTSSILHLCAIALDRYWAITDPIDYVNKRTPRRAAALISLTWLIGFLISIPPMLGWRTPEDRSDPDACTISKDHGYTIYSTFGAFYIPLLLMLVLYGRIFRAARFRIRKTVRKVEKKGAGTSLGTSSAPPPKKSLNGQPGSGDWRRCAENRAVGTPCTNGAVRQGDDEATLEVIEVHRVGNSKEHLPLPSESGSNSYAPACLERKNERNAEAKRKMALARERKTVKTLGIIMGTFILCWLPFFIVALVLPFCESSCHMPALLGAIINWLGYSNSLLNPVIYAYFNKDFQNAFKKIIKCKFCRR

[9] = target: 5-hydroxytryptamine receptor 7 (Rattus norvegicus, UniProt P32305); test: Binding affinity to 5-HT7 in rat brain; format: tissue-based
Chain of 5-hydroxytryptamine receptor 7 (P32305 whole entry): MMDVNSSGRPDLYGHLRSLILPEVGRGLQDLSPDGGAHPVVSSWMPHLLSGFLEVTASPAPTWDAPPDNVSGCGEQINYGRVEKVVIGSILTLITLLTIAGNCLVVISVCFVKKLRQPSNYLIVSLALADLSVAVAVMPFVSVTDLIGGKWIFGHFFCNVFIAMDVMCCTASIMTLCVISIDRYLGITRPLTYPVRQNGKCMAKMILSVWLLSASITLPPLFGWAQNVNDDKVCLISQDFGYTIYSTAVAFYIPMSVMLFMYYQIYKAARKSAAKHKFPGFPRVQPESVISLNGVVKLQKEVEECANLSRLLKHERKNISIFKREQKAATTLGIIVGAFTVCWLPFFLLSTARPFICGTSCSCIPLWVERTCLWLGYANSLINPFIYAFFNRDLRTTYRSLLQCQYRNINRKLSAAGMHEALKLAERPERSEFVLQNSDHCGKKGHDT

[10] = target: 5-hydroxytryptamine receptor 7 (Rattus norvegicus) (UniProt P32305); test: Binding affinity to 5-HT7 in Sprague-Dawley rat cerebellum at 1 nM after 30 mins by autoradiography; details: tested as the 11C-labelled form
Chain of 5-hydroxytryptamine receptor 7 (Rattus norvegicus) (P32305 whole entry): as above
Outline: (§4)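 Frozen sagittal male Sprague–Dawley rat brain sections were preincubated 3 × 5 min in 50 mM Tris–HCl, pH 7.4, at room temperature. They were then incubated 30 min at room temperature in fresh buffer with 1 nM [11C]tracer, alone or with unlabeled ligand or SB269970 added to define specific binding. Sections were washed 3 × 5 min in cold buffer, dipped in cold water and air-dried. Imaging-plate photo-stimulated luminescence was read in regions of interest; n = 4.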

[11] = target: 5-hydroxytryptamine receptor 7 (Rattus norvegicus) (UniProt P32305); test: Binding affinity to 5-HT7 in Sprague-Dawley rat brain assessed as reduction in total radioactivity at 1 nM after 30 mins by autoradiography in presence of unlabelled compound; details: tested as the 11C-labelled form; outline: as §4
[12] = target: T1, 5-hydroxytryptamine receptor 1A (Rattus norvegicus); test: Binding affinity to 5-HT1A in Sprague-Dawley rat cerebral cortex at 1 nM after 30 mins by autoradiography; format: tissue-based; details: tested as the 11C-labelled form
[13] = target: 5-hydroxytryptamine receptor 7 (Rattus norvegicus) (UniProt P32305); test: Binding affinity to 5-HT7 in Sprague-Dawley rat thalamus at 1 nM after 30 mins by autoradiography; details: tested as the 11C-labelled form; outline: as §4
[14] = target: 5-hydroxytryptamine receptor 7 (Rattus norvegicus) (UniProt P32305); test: Binding affinity to 5-HT7 in Sprague-Dawley rat straitum at 1 nM after 30 mins by autoradiography; details: tested as the 11C-labelled form; outline: as §4
[15] = target: T1, 5-hydroxytryptamine receptor 1A (Rattus norvegicus); test: Binding affinity to 5-HT1A in Sprague-Dawley rat hippocampus at 1 nM after 30 mins by autoradiography; format: tissue-based; details: tested as the 11C-labelled form
[16] = target: 5-hydroxytryptamine receptor 7 (Rattus norvegicus) (UniProt P32305); test: Binding affinity to 5-HT7 in Sprague-Dawley rat pons/medulla at 1 nM after 30 mins by autoradiography; details: tested as the 11C-labelled form; outline: as §4
[17] = target: 5-hydroxytryptamine receptor 7 (Rattus norvegicus) (UniProt P32305); test: Binding affinity to 5-HT7 in Sprague-Dawley rat brain assessed as reduction in total radioactivity at 1 nM after 30 mins by autoradiography in presence of SB269970; details: tested as the 11C-labelled form; outline: as §4
[18] = target: T1, 5-hydroxytryptamine receptor 1A (Rattus norvegicus); test: Binding affinity to 5-HT1A in Sprague-Dawley rat hippocampus after 30 mins by autoradiography; format: tissue-based

## [11CH3]Oc1ccc(-c2ccccc2N2CCNCC2)cc1
Rattus norvegicus
  fold change (FC): 2
[1]
  logD: 1.67
Cerebellum
  fold change (FC): 2
Thalamus
  fold change (FC): 2
Hippocampus
  fold change (FC): 2
[2]
  remaining at 1 h: 69%
[3]
  remaining at 0.25 h: 91%
[4]
  remaining at 1 h: 30%
Brain [5]
  Drug uptake: 20%
[6]
  remaining at 0.25 h: 51%
Brain [7]
  SUV: 1.2

## COc1ccc(-c2ccccc2N2CCNCC2)cc1
[8]
  Bmax: 5 nM
[9]
  Ki: 2.6 nM
[10]
  Activity: Active
[11]
  Activity: inactive
[12]
  Activity: inactive
[13]
  Activity: Active
[14]
  Activity: Active
[15]
  Activity: inactive
[16]
  Activity: Active
[17]
  Activity: inactive
[18]
  Bmax: 5 nM
